Assay outcomes from PubChem BioAssay.
This is a sample that favours compounds with a hit; in the whole collection about 2% have one here.
Granule exo inh = blocks lytic granule exocytosis; TALL-104 LAMP-1 surface exposure, flow cytometry; cells stimulated with thapsigargin and PMA; inhibition, % at 10 µM; hit rate 0.66% among 360,000;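 active means inhibition above about 55%, limit read from the data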
FGF22 binding = shifts melting point of recombinant human FGF22. recombinant FGF22 thermal shift, SYPRO orange fluorescence; percent of sucrose octasulfate shift, DMSO zero. activity (Tm shift, normalised), % at 9.99 µM. hit rate 1.5% among 340,000;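 active means mean Tm shift, scaled 0 neutral to 100 positive control, at about 1.3% or above, every replicate too, limit read from the data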
DAGLB inh = diacylglycerol lipase beta (human) inhibition; Q8NCG7; HEK293T DAGLB membrane lysate, EnzChek fluorogenic substrate; inhibition, % at 5.17 µM; hit rate 0.059% among 340,000; in the data active means inhibition above about 34%;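 further: 0% = enzyme with vehicle and 100% = wells lacking enzyme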
ABCB6 inh 2 = inhibitors of human ABC transporter ABCB6; K562-ABCB6 porphyrin accumulation, flow cytometry, 1 h; active compounds read low; hit rate 0.19% among 360,000; fluorescence ratio to DMSO, % at 10 µM;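 active means fluorescence ratio to DMSO below 75%, the collection mean minus 3 SD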;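 further: signal is porphyrin accumulated inside mitochondria; 100% equals median channel fluorescence of DMSO control wells; lower ratio means ABCB6 inhibition with less porphyrin fluorescence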
Target sequence (Q9NP58 whole entry, looked up): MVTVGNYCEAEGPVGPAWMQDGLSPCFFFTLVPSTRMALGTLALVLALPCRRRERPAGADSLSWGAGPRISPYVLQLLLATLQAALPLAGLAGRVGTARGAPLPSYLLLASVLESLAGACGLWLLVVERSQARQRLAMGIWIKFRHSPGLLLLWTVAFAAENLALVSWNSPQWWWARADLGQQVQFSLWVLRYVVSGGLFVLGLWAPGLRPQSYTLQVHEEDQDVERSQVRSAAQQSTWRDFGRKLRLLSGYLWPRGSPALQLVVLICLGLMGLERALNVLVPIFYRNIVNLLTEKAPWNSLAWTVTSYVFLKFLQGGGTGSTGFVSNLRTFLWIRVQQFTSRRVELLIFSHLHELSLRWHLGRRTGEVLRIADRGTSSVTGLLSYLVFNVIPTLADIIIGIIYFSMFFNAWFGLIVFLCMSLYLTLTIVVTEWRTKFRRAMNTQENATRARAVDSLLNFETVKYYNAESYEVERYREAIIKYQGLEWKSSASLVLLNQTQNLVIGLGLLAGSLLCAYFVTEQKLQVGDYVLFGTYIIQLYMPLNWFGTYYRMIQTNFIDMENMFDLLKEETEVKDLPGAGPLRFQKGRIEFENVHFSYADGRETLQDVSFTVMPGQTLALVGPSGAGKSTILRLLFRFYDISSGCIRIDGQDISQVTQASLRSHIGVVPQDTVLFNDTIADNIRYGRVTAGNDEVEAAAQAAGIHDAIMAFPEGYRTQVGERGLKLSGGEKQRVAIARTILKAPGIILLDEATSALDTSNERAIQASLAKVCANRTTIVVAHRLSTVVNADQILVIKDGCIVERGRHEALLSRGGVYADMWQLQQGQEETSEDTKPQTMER
MT1-MMP act inh = inhibitors of human MT1-MMP activation. P50281. HT1080 RFP-PRO-GFP cells, GFP/RFP ratio fluorescence, overnight; percent of plate control window, DMSO zero. GFP/RFP ratio change, % at 20 µM. hit rate 0.061% among 360,000. AID 651647;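 active means GFP/RFP ratio change of at least 30% with cell ATP level not reduced by more than half and red fluorescence within 50% of control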
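Assay system: HT1080 RFP-PRO-GFP cells. Benchmarks: DMSO vehicle wells and RFP-L50D-GFP reporter cell wells. Times: overnight cell settling, then overnight compound exposure, 37 °C, 5% CO2. Compound: 20 µM single dose, 1% DMSO. Read-out basis: GFP/RFP fluorescence ratio.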
VLA-4 inh = inhibition in a human VLA-4 binding assay; P13612; VLA-4 expressing cells, ligand binding flow cytometry; inhibition, % (about 7 µM as worked out from the volumes in the protocol); hit rate 0.2% among 330,000; AID 2557; in the data active means inhibition above about 50%
* = called active by the depositor; ! = a repeat was not active.

What do the screens show for `Cc1cccc(-c2ccc([C@H]3[C@@H](CO)N4CCCCN(C(=O)c5ccncc5)C[C@H]34)cc2)c1`?
FGF22 binding: 0

Results for CC(C)(C)[S@@](=O)N1Cc2cc(C(=O)NCCN3CCCC3)nc(-c3cccc(-c4cccc(C#N)c4)c3)c2[C@H]1CCO ?
FGF22 binding: 0

What do the screens show for `C[C@H]1CN([C@@H](C)CO)C(=O)c2cc(NC(=O)Cc3ccccc3)ccc2O[C@@H]1CN(C)S(=O)(=O)c1ccc(Cl)cc1`?
FGF22 binding: 0

What do the screens show for `COc1ccccc1C(=O)NC(=O)CSc1ccc(C)c(C)c1`?
Granule exo inh: -2; FGF22 binding: 43*; DAGLB inh: -12; ABCB6 inh 2: 92; MT1-MMP act inh: 0; VLA-4 inh: 0

Results for O=C(CCN1CCCCC1)NNC(=S)NC(=O)c1ccc(Br)cc1 ?
Granule exo inh: 2; FGF22 binding: 43*; DAGLB inh: 0; ABCB6 inh 2: 103; MT1-MMP act inh: 3; VLA-4 inh: 9

Results for Cc1ccccc1COC(=O)CCCC1=NS(=O)(=O)c2ccccc2N1 ?
Granule exo inh: 1; FGF22 binding: 0; DAGLB inh: 0; ABCB6 inh 2: 100; MT1-MMP act inh: -8; VLA-4 inh: inactive

How did CN(C)C(=O)[C@H]1[C@H](CO)[C@H]2Cn3c(ccc(-c4ccccc4F)c3=O)[C@@H]1N2C(=O)c1ccccc1 do in these assays?
FGF22 binding: 0

Results for C[C@@H]1CCCCO[C@@H](CN(C)C(=O)Nc2ccc(F)cc2)[C@@H](C)CN([C@H](C)CO)C(=O)c2cc(NC(=O)CCCN(C)C)ccc2O1 ?
FGF22 binding: 0

What do the screens show for `CCOC(=O)c1cc(C#N)c(SCC(=O)O)[nH]c1=O`?
Granule exo inh: -5; FGF22 binding: 45*; DAGLB inh: 1; ABCB6 inh 2: 97; MT1-MMP act inh: 9; VLA-4 inh: 16

How did O=C1CCCN1c1nccs1 do in these assays?
Granule exo inh: 0; FGF22 binding: 44*; DAGLB inh: -3; ABCB6 inh 2: 92; MT1-MMP act inh: -1; VLA-4 inh: -12

What do the screens show for `O=C(NC(=S)Nc1cc(S(=O)(=O)N2CCOCC2)ccc1N1CCOCC1)c1ccco1`?
Granule exo inh: -5; FGF22 binding: 0; DAGLB inh: 0; ABCB6 inh 2: 97; MT1-MMP act inh: -1; VLA-4 inh: 35

Results for Cc1ccc(-c2noc(-c3ccccc3F)n2)cc1 ?
Granule exo inh: -2; FGF22 binding: 0; DAGLB inh: -17; ABCB6 inh 2: 101; MT1-MMP act inh: 2; VLA-4 inh: -9

What do the screens show for `COc1ccc(C(=O)Nc2ccc3c(c2)C(=O)N(C)C[C@@H](OC)[C@@H](C)CN(C)[C@H](C)CO3)cc1`?
FGF22 binding: 0

What do the screens show for `Cn1c(-c2ccccc2)c(C(=O)CCl)c2ccccc21`?
Granule exo inh: 14; FGF22 binding: 44*; DAGLB inh: 2; ABCB6 inh 2: 105; MT1-MMP act inh: -7

What do the screens show for `O=[N+]([O-])c1ccccc1-c1ccc(C(=S)N2CCCCC2)o1`?
Granule exo inh: 65*; FGF22 binding: 0; DAGLB inh: 2; ABCB6 inh 2: 101; MT1-MMP act inh: -15; VLA-4 inh: -2

What do the screens show for `N/C(=N\N=C\c1ccc(O)cc1)c1nonc1N`?
Granule exo inh: 4; FGF22 binding: 44*; DAGLB inh: -1; ABCB6 inh 2: 105; MT1-MMP act inh: 1; VLA-4 inh: 4

How did CC(=O)N1CCn2c3c(c4cc(C)ccc42)CCCC31 (centres undefined) do in these assays?
Granule exo inh: 1; FGF22 binding: 43*; DAGLB inh: 3; ABCB6 inh 2: 101; MT1-MMP act inh: -3; VLA-4 inh: -5

How did NS(=O)(=O)c1ccc(CCNC(=O)c2cc(-c3ccc(Br)cc3)nc3ccccc23)cc1 do in these assays?
Granule exo inh: -2; DAGLB inh: -4; ABCB6 inh 2: 101; MT1-MMP act inh: -2; VLA-4 inh: 11

Results for CCC1C(c2ccccc2)N(C)C(c2ccccc2)CC1(O)c1ccccc1 (centres undefined) ?
Granule exo inh: 14; FGF22 binding: 44*; DAGLB inh: -5; ABCB6 inh 2: 100; MT1-MMP act inh: -15; VLA-4 inh: -4

How did C[C@@H]1CN([C@H](C)CO)C(=O)c2cc(NC(=O)Nc3ccc4c(c3)OCO4)ccc2O[C@@H]1CN(C)Cc1ccccc1 do in these assays?
FGF22 binding: 0

How did COc1ccc(OC)c(C(C[N+](=O)[O-])c2c(C)cc3ccccn23)c1 (centres undefined) do in these assays?
Granule exo inh: 75*; FGF22 binding: 0; DAGLB inh: 0; ABCB6 inh 2: 104; MT1-MMP act inh: -5; VLA-4 inh: 2

How did Cc1cccnc1Nc1nc(-c2ccc(O)cc2O)cs1 do in these assays?
Granule exo inh: 3; DAGLB inh: 0; ABCB6 inh 2: 101; MT1-MMP act inh: 3; VLA-4 inh: 2

How did O=C(O)CCN1C(=O)/C(=C/c2ccc(-c3nc4ccccc4s3)o2)SC1=S do in these assays?
Granule exo inh: 98*; DAGLB inh: 3; ABCB6 inh 2: 91; MT1-MMP act inh: -4; VLA-4 inh: 9

Results for COCCCN1CC(=O)N2C(c3cccc(C)c3)c3[nH]c4ccccc4c3C[C@H]2C1=O (some centres undefined) ?
Granule exo inh: 4; FGF22 binding: 0; DAGLB inh: -1; ABCB6 inh 2: 99; MT1-MMP act inh: -1; VLA-4 inh: 10

What do the screens show for `CC1CN(C(=O)c2ccccc2Nc2ccc(SC(F)F)cc2)CC(C)O1` (centres undefined)?
Granule exo inh: -4; FGF22 binding: 44*; DAGLB inh: 0; ABCB6 inh 2: 92; MT1-MMP act inh: 1; VLA-4 inh: 12

What do the screens show for `Cc1cccc(NC(=S)NC23CN4CN(CN(C4)C2)C3)c1C`?
Granule exo inh: -3; FGF22 binding: 44*; DAGLB inh: -2; ABCB6 inh 2: 95; MT1-MMP act inh: 1; VLA-4 inh: 0

How did C[C@H]1CN([C@@H](C)CO)C(=O)c2cccc(NC(=O)Nc3ccc4c(c3)OCO4)c2O[C@@H]1CN(C)Cc1ccc(Cl)c(Cl)c1 do in these assays?
FGF22 binding: 0

How did O=C(NNS(=O)(=O)c1ccc(Br)cc1)C1CCCCC1 do in these assays?
Granule exo inh: -1; FGF22 binding: 43*; DAGLB inh: 1; ABCB6 inh 2: 100; MT1-MMP act inh: -3; VLA-4 inh: 2

How did c1ccn2cc(-c3ccc4c(c3)OCCO4)nc2c1 do in these assays?
Granule exo inh: -6; FGF22 binding: 43*; DAGLB inh: 0; ABCB6 inh 2: 96; MT1-MMP act inh: 5; VLA-4 inh: 0

Results for COc1ccc(-c2nnc(N)s2)cc1 ?
Granule exo inh: -1; DAGLB inh: 1; ABCB6 inh 2: 87; MT1-MMP act inh: -2; VLA-4 inh: 0
